Tests used:
Brain [1] = assay: Drug uptake albino mouse brain at 10 mg equivalent of oxazepam/kg, iv after 40 mins measured per gm of tissue by thin-layer chromatography; format: ADME, organism-based; conditions: in vivo
Brain [2] = assay: Drug uptake albino mouse brain at 10 mg equivalent of oxazepam/kg, iv after 10 mins measured per gm of tissue by thin-layer chromatography; format: ADME, organism-based; conditions: in vivo
Brain [3] = assay: Drug uptake albino mouse brain at 10 mg equivalent of oxazepam/kg, iv after 30 mins measured per gm of tissue by thin-layer chromatography; format: ADME, organism-based; conditions: in vivo, 0.5 h
Brain [4] = assay: Drug uptake albino mouse brain at 10 mg equivalent of oxazepam/kg, iv after 120 mins measured per gm of tissue by thin-layer chromatography; format: ADME, organism-based; conditions: in vivo, 2 h
[5] = Retardation factor, Rm of the compound by thin-layer chromatography; format: physicochemical
Brain [6] = assay: Drug uptake albino mouse brain at 10 mg equivalent of oxazepam/kg, iv after 20 mins measured per gm of tissue by thin-layer chromatography; format: ADME, organism-based; conditions: in vivo
Brain [7] = assay: Drug uptake albino mouse brain at 10 mg equivalent of oxazepam/kg, iv after 240 mins measured per gm of tissue by thin-layer chromatography; format: ADME, organism-based; conditions: in vivo, 4 h
Brain [8] = assay: Drug uptake albino mouse brain at 10 mg equivalent of oxazepam/kg, iv after 90 mins measured per gm of tissue by thin-layer chromatography; format: ADME, organism-based; conditions: in vivo, 1.5 h
Brain [9] = assay: Drug uptake albino mouse brain at 10 mg equivalent of oxazepam/kg, iv after 5 mins measured per gm of tissue by thin-layer chromatography; format: ADME, organism-based; conditions: in vivo
Brain [10] = assay: Drug uptake albino mouse brain at 10 mg equivalent of oxazepam/kg, iv after 2 mins measured per gm of tissue by thin-layer chromatography; format: ADME, organism-based; conditions: in vivo
Brain [11] = assay: Drug uptake albino mouse brain at 10 mg equivalent of oxazepam/kg, iv after 60 mins measured per gm of tissue by thin-layer chromatography; format: ADME, organism-based; conditions: in vivo, 1 h
Liver [12] = assay: Drug metabolism in albino mouse liver assessed as total metabolite concentration at 5 mg equivalent of oxazepam/kg, iv after 5 mins by thin layer chromatography; format: ADME, organism-based; conditions: in vivo
Summary of the method: (§1)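 Liver was dried and its total radioactivity, the sum of metabolites, was measured on a carbon-tritium analyzer. Values are means of four mice (±SE).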

Brain [13] = assay: Drug uptake albino mouse brain at 5 mg equivalent of oxazepam/kg, iv after 240 mins measured per gm of tissue by thin-layer chromatography; format: ADME, organism-based; conditions: in vivo, 4 h
Liver [14] = assay: Drug metabolism in albino mouse liver assessed as total metabolite concentration at 5 mg equivalent of oxazepam/kg, iv after 3 mins by thin layer chromatography; format: ADME, organism-based; conditions: in vivo, 0.05 h; summary of the method: as §1
Brain [15] = assay: Drug uptake albino mouse brain at 5 mg equivalent of oxazepam/kg, iv after 60 mins measured per gm of tissue by thin-layer chromatography; format: ADME, organism-based; conditions: in vivo, 1 h
Liver [16] = assay: Drug metabolism in albino mouse liver assessed as total metabolite concentration at 5 mg equivalent of oxazepam/kg, iv after 10 mins by thin layer chromatography; format: ADME, organism-based; conditions: in vivo; summary of the method: as §1
Brain [17] = assay: Drug uptake albino mouse brain at 5 mg equivalent of oxazepam/kg, iv after 10 mins measured per gm of tissue by thin-layer chromatography; format: ADME, organism-based; conditions: in vivo
Brain [18] = assay: Drug uptake albino mouse brain at 5 mg equivalent of oxazepam/kg, iv after 20 mins measured per gm of tissue by thin-layer chromatography; format: ADME, organism-based; conditions: in vivo
Brain [19] = assay: Drug uptake albino mouse brain at 5 mg equivalent of oxazepam/kg, iv after 5 mins measured per gm of tissue by thin-layer chromatography; format: ADME, organism-based; conditions: in vivo
Brain [20] = assay: Drug uptake albino mouse brain at 5 mg equivalent of oxazepam/kg, iv after 1 min measured per gm of tissue by thin-layer chromatography; format: ADME, organism-based; conditions: in vivo
Brain [21] = assay: Drug uptake albino mouse brain at 5 mg equivalent of oxazepam/kg, iv after 40 mins measured per gm of tissue by thin-layer chromatography; format: ADME, organism-based; conditions: in vivo
Brain [22] = assay: Drug uptake albino mouse brain at 5 mg equivalent of oxazepam/kg, iv after 120 mins measured per gm of tissue by thin-layer chromatography; format: ADME, organism-based; conditions: in vivo, 2 h
Brain [23] = assay: Drug uptake albino mouse brain at 5 mg equivalent of oxazepam/kg, iv after 3 mins measured per gm of tissue by thin-layer chromatography; format: ADME, organism-based; conditions: in vivo, 0.05 h
Liver [24] = assay: Drug metabolism in albino mouse liver assessed as total metabolite concentration at 5 mg equivalent of oxazepam/kg, iv after 1 min by thin layer chromatography; format: ADME, organism-based; conditions: in vivo; summary of the method: as §1
[25] = Drug metabolism in mouse liver microsomes assessed as rate of esterase-mediated compound hydrolysis measured per mg of protein by pH stat based titrimetric analysis; format: ADME
esterase = assay: (§2) Drug metabolism in mouse liver microsomes assessed as rate of esterase-mediated compound hydrolysis by pH stat based titrimetric analysis; format: ADME; conditions: liver microsomes
Mus musculus [26] = species on record: Mus musculus; assay: Ratio of ED50 for muscle relaxant activity in mouse to ED50 for antimetrazol activity in mouse measured after 30 mins
[27] = as §2; format: ADME; conditions: microsomes
Mus musculus [28] = assay: Muscle relaxant activity in iv dosed mouse after 60 mins by rotarod test; format: ADME, organism-based; conditions: in vivo, 1 h
Mus musculus [29] = assay: Antimetrazol activity in iv dosed mouse assessed as inhibition of metrazol-induced tonic-extensor seizures administered 30 mins prior to metrazol challenge; format: functional
Summary of the method: (§3)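 Mice dosed iv with the ester in aqueous solution containing under 10% chremofor. Metrazol 125 mg/kg sc was given 30 or 60 min after the ester. ED50 is the dose preventing tonic-extensor seizures in 50% of mice, derived by probit analysis.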

Mus musculus [30] = assay: Muscle relaxant activity in iv dosed mouse after 30 mins by rotarod test; format: ADME, organism-based; conditions: in vivo, 0.5 h
Mus musculus [31] = species on record: Mus musculus; assay: Ratio of ED50 for muscle relaxant activity in mouse to ED50 for antimetrazol activity in mouse measured after 60 mins
Mus musculus [32] = assay: Antimetrazol activity in iv dosed mouse assessed as inhibition of metrazol-induced tonic-extensor seizures administered 60 mins prior to metrazol challenge; format: functional; summary of the method: as §3
[33] = Mus musculus, iv, read-out: ED50

Compound | Rm [5] | Drug uptake (Brain [13]) [nmol] | Drug uptake (Brain [15]) [nmol] | Drug uptake (Brain [17]) [nmol] | Drug uptake (Brain [18]) [nmol] | Drug uptake (Brain [19]) [nmol] | Drug uptake (Brain [21]) [nmol] | Drug uptake (Brain [22]) [nmol] | Drug uptake (Brain [23]) [nmol] | Vmax [25] [nmol/min] | also measured
CCC(CC)C(=O)OC1N=C(c2ccccc2)c2cc(Cl)ccc2N[14C]1=O (stereo unspecified) | 0.46 | – | – | – | – | – | – | – | – | – | Drug uptake (Brain [1]): 18 nmol; Drug uptake (Brain [2]): 4.8 nmol; Drug uptake (Brain [3]): 12.1 nmol; Drug uptake (Brain [4]): 20 nmol; Drug uptake (Brain [6]): 7.8 nmol; Drug uptake (Brain [7]): 13.5 nmol; Drug uptake (Brain [8]): 20.9 nmol; Drug uptake (Brain [9]): 2 nmol; Drug uptake (Brain [10]): 0.8 nmol; Drug uptake (Brain [11]): 23.1 nmol
O=C(CCCc1ccccc1)OC1N=C(c2ccccc2)c2cc(Cl)ccc2N[14C]1=O (stereo unspecified) | 0.65 | 12.2 | 9.6 | 2.9 | 6.5 | 0.8 | 9.5 | 15.1 | 0.9 | – | Drug metabolism (Liver [12]): 82.3 nmol/g; Drug metabolism (Liver [14]): 85.9 nmol/g; Drug metabolism (Liver [16]): 40.4 nmol/g; Drug uptake (Brain [20]): 0.4 nmol; Drug metabolism (Liver [24]): 80.7 nmol/g
O=C(CCc1ccccc1)OC1N=C(c2ccccc2)c2cc(Cl)ccc2N[14C]1=O (stereo unspecified) | 0.5 | 6.6 | 13.6 | 2.2 | 7.1 | 1.4 | 12.1 | 12.2 | 0.8 | – | Drug metabolism (Liver [12]): 34.7 nmol/g; Drug metabolism (Liver [14]): 45.6 nmol/g; Drug metabolism (Liver [16]): 32.6 nmol/g; Drug uptake (Brain [20]): 0.5 nmol; Drug metabolism (Liver [24]): 40.7 nmol/g
O=C(Cc1ccccc1)OC1N=C(c2ccccc2)c2cc(Cl)ccc2NC1=O (stereo unspecified) | – | – | – | – | – | – | – | – | – | 12.2 | Km (esterase): 22.7 µM
CC(Cc1ccccc1)C(=O)OC1N=C(c2ccccc2)c2cc(Cl)ccc2NC1=O (racemic) | – | – | – | – | – | – | – | – | – | 2.4 | Ratio ED50 (Mus musculus [26]): 7.4; Km [27]: 8.3 µM; ED50 (Mus musculus [28]): 4.01 mg/kg; ED50 (Mus musculus [29]): 0.51 mg/kg; ED50 (Mus musculus [30]): 3.75 mg/kg; Ratio ED50 (Mus musculus [31]): 6.1; ED50 (Mus musculus [32]; [33]): 0.66 mg/kg
CC(Cc1ccccc1)C(=O)OC1N=C(c2ccccc2)c2cc(Cl)ccc2N[14C]1=O (racemic) | 0.64 | 5.5 | 13 | 4.7 | 5.4 | – | 10 | 14.2 | 1.3 | – | –
CC(Cc1ccccc1)C(=O)OC1N=C(c2ccccc2)c2cc(Cl)ccc2NC1=O (single isomer, unassigned; (-)) | – | – | – | – | – | – | – | – | – | 2.6 | Ratio ED50 (Mus musculus [26]): 3.5; Km [27]: 8.7 µM; ED50 (Mus musculus [28]): 2.2 mg/kg; ED50 (Mus musculus [29]): 0.81 mg/kg; ED50 (Mus musculus [30]): 2.86 mg/kg; Ratio ED50 (Mus musculus [31]): 2.4; ED50 (Mus musculus [32]): 0.92 mg/kg
CC(Cc1ccccc1)C(=O)OC1N=C(c2ccccc2)c2cc(Cl)ccc2N[14C]1=O (single isomer, unassigned; (-)) | – | 12.2 | 14.8 | 4.6 | 6.7 | 1.6 | 11.8 | 13.7 | 0.8 | – | –
CC(Cc1ccccc1)C(=O)OC1N=C(c2ccccc2)c2cc(Cl)ccc2NC1=O (stereo in doubt; 11) | – | – | – | – | – | – | – | – | – | 7.3 | Ratio ED50 (Mus musculus [26]): 6.8; Km [27]: 25 µM; ED50 (Mus musculus [28]): 3.83 mg/kg; ED50 (Mus musculus [29]): 0.39 mg/kg; ED50 (Mus musculus [30]): 2.67 mg/kg; Ratio ED50 (Mus musculus [31]): 4.7; ED50 (Mus musculus [32]): 0.82 mg/kg
CC(Cc1ccccc1)C(=O)OC1N=C(c2ccccc2)c2cc(Cl)ccc2N[14C]1=O (stereo in doubt; [14C]-11) | – | 7.2 | 12.8 | 5.6 | 7.7 | 2.6 | 10.8 | 11.7 | 2.1 | – | –
O=C1Nc2ccc(Cl)cc2C(c2ccccc2)=NC1O (stereo unspecified) [OXAZEPAM] | – | – | – | – | – | – | – | – | – | – | ED50 (Mus musculus [29]; [33]): 0.18 mg/kg; ED50 (Mus musculus [32]; [33]): 0.39 mg/kg

Source: ChEMBL document CHEMBL3243954 (J Med Chem, 1979)
